Active and inactive are the calls of the source. The rule behind the calls is not given here.
Species: Homo sapiens
Experiment: Inhibition of acetyl-PHF6 amide self-aggregation (unknown origin) in pH 7.4 phosphate buffer at 10 uM and 25 degreeC measured every 1 min for 120 mins under shaking condition by ThT fluorescence assay relative to control
Settings: not given
In short: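 AcPHF6 dissolved in HFIP, dried overnight, 1 mM water stock used at once. Final 100 μM peptide, 20 μM ThT, 10 μM compound (≤0.1% DMSO) in 50 mM phosphate buffer pH 7.4, 25 °C. Ex 440/em 490 nm read each minute for 120 min, 10 s shaking (400 rpm) before each read. Inhibition from mean signal at 50–60 min; ≥3 wells; mean ± SD of three experiments; DMSO negative control.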

SMILES	inhibition
CC(=O)c1c(O)c(C)c(O)c2c1OC1=Cc3c(c(C)nn3-c3ccc(S(C)(=O)=O)cc3)C(=O)[C@@]12C	28.7%
CC(=O)c1c(O)c(C)c(O)c2c1OC1=Cc3c(c(C)nn3-c3nc4ccccc4s3)C(=O)[C@@]12C	inactive
CC(=O)c1c(O)c(C)c(O)c2c1OC1=Cc3c(c(C)nn3-c3ccccn3)C(=O)[C@@]12C	17.1%
CC(=O)c1c(O)c(C)c(O)c2c1OC1=Cc3[nH]nc(C)c3C(=O)[C@@]12C	22.5%
CC(=O)c1c(O)c(C)c(O)c2c1OC1=Cc3c(c(C)nn3-c3ccc(F)cc3)C(=O)[C@@]12C	26.9%
CC(=O)c1c(O)c(C)c(O)c2c1OC1=Cc3c(c(C)nn3-c3cccc(F)c3)C(=O)[C@@]12C	30.3%
CC(=O)C1=C([O-])C=C2Oc3c(C(C)=O)c(O)c(C)c(O)c3[C@]2(C)C1=O.[Na+]	inactive
CC(=O)c1c(O)c(C)c(O)c2c1OC1=CC(=O)/C(=C(/C)Nc3ccc4c(c3)ncn4C)C(=O)[C@@]12C	inactive
COc1ccc(-n2nc(C)c3c2C=C2Oc4c(C(C)=O)c(O)c(C)c(O)c4[C@@]2(C)C3=O)cn1	7.7%
COc1cccc(-n2nc(C)c3c2C=C2Oc4c(C(C)=O)c(O)c(C)c(O)c4[C@@]2(C)C3=O)c1	24%
CC(=O)c1c(O)c(C)c(O)c2c1OC1=CC(=O)/C(=C(/C)Nc3ccc(O)cn3)C(=O)[C@@]12C	58.3%
O=c1c(O)c(-c2cc(O)c(O)c(O)c2)oc2cc(O)cc(O)c12	85.9%
CC(=O)c1c(O)c(C)c(O)c2c1OC1=CC(=O)/C(=C(/C)Nc3ncccc3O)C(=O)[C@@]12C	48%
CC(=O)c1c(O)c(C)c(O)c2c1OC1=CC(=O)/C(=C(/C)Nc3ccc(N(C)C)cc3)C(=O)[C@@]12C	48.1%
CC(=O)c1c(O)c(C)c(O)c2c1OC1=CC(=O)/C(=C(/C)NCCCCCO)C(=O)[C@@]12C	inactive
COc1ccc(-n2nc(C)c3c2C=C2Oc4c(C(C)=O)c(O)c(C)c(O)c4[C@@]2(C)C3=O)cc1	27.2%
CC(=O)c1c(O)c(C)c(O)c2c1OC1=Cc3c(c(C)nn3-c3nc4ccccc4[nH]3)C(=O)[C@@]12C	12.2%
CC(=O)c1c(O)c(C)c(O)c2c1OC1=CC(=O)/C(=C(/C)N[C@@H](Cc3ccccc3)C(=O)O)C(=O)[C@@]12C	inactive
CC(=O)c1c(O)c(C)c(O)c2c1OC1=Cc3c(c(C)nn3-c3cccc(C(=O)O)c3)C(=O)[C@@]12C	40.4%
CC(=O)c1c(O)c(C)c(O)c2c1OC1=CC(=O)/C(=C(/C)Nc3c(C)cc(O)cc3C)C(=O)[C@@]12C	inactive
CC(=O)c1c(O)c(C)c(O)c2c1OC1=CC(=O)/C(=C(/C)Nc3cnc(N)cn3)C(=O)[C@@]12C	44.2%
CC(=O)c1c(O)c(C)c(O)c2c1OC1=CC(=O)/C(=C(/C)N[C@@H](Cc3c[nH]c4ccccc34)C(=O)O)C(=O)[C@@]12C	47.6%
CC(=O)c1c(O)c(C)c(O)c2c1OC1=CC(=O)/C(=C(/C)Nc3ccc(N)cn3)C(=O)[C@@]12C	46.4%
CC(=O)c1c(O)c(C)c(O)c2c1OC1=Cc3c(c(C)nn3-c3cccnc3)C(=O)[C@@]12C	29.8%
CC(=O)c1c(O)c(C)c(O)c2c1OC1=Cc3c(c(C)nn3-c3ccncc3)C(=O)[C@@]12C	8.5%
CC(=O)c1c(O)c(C)c(O)c2c1OC1=CC(=O)/C(=C(/C)Nc3ccc(Cl)cc3O)C(=O)[C@@]12C	48.4%

SMILES	inhibition
CC(=O)c1c(O)c(C)c(O)c2c1OC1=Cc3c(c(C)nn3S(=O)(=O)c3ccccc3)C(=O)[C@@]12C	inactive
CC(=O)c1c(O)c(C)c(O)c2c1OC1=CC(=O)/C(=C(/C)Nc3ccc(C)cc3O)C(=O)[C@@]12C	25.3%
CC(=O)c1c(O)c(C)c(O)c2c1OC1=CC(=O)/C(=C(/C)Nc3cccc4cccnc34)C(=O)[C@@]12C	inactive
CC(=O)c1c(O)c(C)c(O)c2c1OC1=CC(=O)/C(=C(/C)Nc3cc(Cl)ccc3O)C(=O)[C@@]12C	22%
CC(=O)c1c(O)c(C)c(O)c2c1OC1=Cc3c(c(C)nn3-c3n[nH]c(=O)c4ccccc34)C(=O)[C@@]12C	9.3%
CC(=O)c1c(O)c(C)c(O)c2c1OC1=CC(=O)/C(=C(/C)Nc3ccc(N4CCN(C)CC4)cc3)C(=O)[C@@]12C	48.2%
CC(=O)c1c(O)c(C)c(O)c2c1OC1=Cc3c(c(C)nn3S(=O)(=O)c3ccc(C)cc3)C(=O)[C@@]12C	inactive
CC(=O)c1c(O)c(C)c(O)c2c1OC1=CC(=O)/C(=C(/C)Nc3ccc4c(ccn4C)c3)C(=O)[C@@]12C	27.6%
CC(=O)c1c(O)c(C)c(O)c2c1OC1=Cc3c(c(C)nn3-c3ccc(C)nn3)C(=O)[C@@]12C	40.9%
CC(=O)c1c(O)c(C)c(O)c2c1OC1=CC(=O)/C(=C(/C)N)C(=O)[C@@]12C	inactive
COc1cc(N/C(C)=C2\C(=O)C=C3Oc4c(C(C)=O)c(O)c(C)c(O)c4[C@@]3(C)C2=O)cc(OC)c1OC	5.4%
CC(=O)c1c(O)c(C)c(O)c2c1OC1=Cc3c(c(C)nn3-c3cnccn3)C(=O)[C@@]12C	38%
CC(=O)c1c(O)c(C)c(O)c2c1OC1=CC(=O)/C(=C(/C)Nc3ccc4[nH]ccc4c3)C(=O)[C@@]12C	39.2%
CC(=O)c1c(O)c(C)c(O)c2c1OC1=CC(=O)/C(=C(/C)Nc3cc(C(C)C)c(O)cc3C)C(=O)[C@@]12C	inactive
CC(=O)c1c(O)c(C)c(O)c2c1OC1=Cc3c(c(C)nn3-c3ccc(S(N)(=O)=O)cc3)C(=O)[C@@]12C	46.8%
CC(=O)c1c(O)c(C)c(O)c2c1OC1=CC(=O)/C(=C(/C)Nc3ccc4scnc4c3)C(=O)[C@@]12C	29.8%
CC(=O)c1c(O)c(C)c(O)c2c1OC1=CC(=O)/C(=C(/C)Nc3ccc(C(=O)O)c(O)c3)C(=O)[C@@]12C	27.6%
CC(=O)c1c(O)c(C)c(O)c2c1OC1=Cc3c(c(C)nn3-c3ccc(C#N)cc3)C(=O)[C@@]12C	20.1%
COc1ccc(S(=O)(=O)n2nc(C)c3c2C=C2Oc4c(C(C)=O)c(O)c(C)c(O)c4[C@@]2(C)C3=O)cc1	inactive
CCOC(=O)c1ccc(-n2nc(C)c3c2C=C2Oc4c(C(C)=O)c(O)c(C)c(O)c4[C@@]2(C)C3=O)cc1	14.5%
CC(=O)c1c(O)c(C)c(O)c2c1OC1=CC(=O)/C(=C(/C)Nc3cccc(N(C)C)c3)C(=O)[C@@]12C	11.3%
CC(=O)c1c(O)c(C)c(O)c2c1OC1=Cc3c(c(C)nn3-c3ccc(C(C)(C)C)cc3)C(=O)[C@@]12C	22.3%
CC(=O)c1c(O)c(C)c(O)c2c1OC1=CC(=O)/C(=C(/C)Nc3cc(C)ccc3O)C(=O)[C@@]12C	12.7%
CC(=O)c1c(O)c(C)c(O)c2c1OC1=CC(=O)/C(=C(/C)Nc3cc(C(C)(C)C)c(O)c(C(C)(C)C)c3)C(=O)[C@@]12C	inactive
CC(=O)c1c(O)c(C)c(O)c2c1OC1=Cc3c(c(C)nn3-c3ccccc3C(=O)O)C(=O)[C@@]12C	32.8%

Each compound was assayed on BV-2 (assay: Cytotoxicity against mouse BV-2 cells at 20 uM measured after 24 hrs by MTT assay). Settings: bv-2, 24 h.
Type: cell-based
In short: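 Cells in high-glucose DMEM with 10% FBS, 5% CO₂, 37 °C, seeded 3000–5000/well, exposed to compound 24 h. MTT (0.5 mg/mL) 4 h, formazan dissolved in DMSO, absorbance 570 nm (reference 630 nm). Viability as percent of untreated control; mean ± SD, three independent experiments.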

SMILES	Activity
CC(=O)C1=C([O-])C=C2Oc3c(C(C)=O)c(O)c(C)c(O)c3[C@]2(C)C1=O.[Na+]	Toxic

Species: Homo sapiens
Experiment: Inhibition of acetyl-PHF6 amide self-aggregation (unknown origin) in pH 7.4 phosphate buffer assessed as decrease in absorbance intensity at 10 uM and 25 degreeC measured immediately after 10 sec vibration per minute for 120 mins under shaking condition by circular dichroism spectroscopy
Settings: not given
In short: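 Fresh samples of 100 μM AcPHF6 with 10 μM compound (≤0.1% DMSO) in 50 mM phosphate buffer pH 7.4. 10 s vibration per minute at 25 °C over 120 min. Spectra 260–200 nm, 1 mm quartz cell, 1 nm bandwidth, 50 nm/min scan. Solvent and compound contributions subtracted, converted to Δε per residue, Savitzky-Golay smoothed.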

SMILES	inhibition
CC(=O)c1c(O)c(C)c(O)c2c1OC1=CC(=O)/C(=C(/C)Nc3ccc(O)cn3)C(=O)[C@@]12C	Active

Species: Homo sapiens
Experiment: Inhibition of acetyl-PHF6 amide self-aggregation (unknown origin) in pH 7.4 phosphate buffer assessed as absence of fibrillar material at 20 uM and 25 degreeC measured after 10 mins by phosphotungstic acid staining based TEM analysis
Settings: not given

SMILES	inhibition
CC(=O)c1c(O)c(C)c(O)c2c1OC1=CC(=O)/C(=C(/C)Nc3ccc(O)cn3)C(=O)[C@@]12C	inactive
